Results on one compound are retold here after ChEMBL document CHEMBL3745596, “Chlorophenoxy aminoalkyl derivatives as histamine H(3)R ligands and antiseizure agents” (Bioorg Med Chem, 2016).

Active and inactive are the calls of the source.

Data set [1] has as its system Mus musculus. The data set is described as follows: Anticonvulsant activity in ip dosed CF1 albino mouse assessed as protection against subcutaneous pentetrazole-induced seizure after 0.25 hrs. It counts as functional. The gist of the method: (§1)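 Male CF-1 mice, ip in 0.5% methylcellulose; pentetrazole at CD97 (85 mg/kg) injected subcutaneously in a loose fold of neck skin. Observed 30 min; absence of even a threshold seizure (single clonic spasm lasting at least 5 s) counted as protection. Scored protected/tested, or ED50.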

For data set [2], the system named is Mus musculus. The data set is described as follows: Neurotoxicity in ip dosed CF1 albino mouse after 0.5 hrs by rotarod test. It counts as toxicity, organism-based. The following applies: in vivo. The gist of the method: (§2)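 Rotarod neurotoxicity in male albino CF-1 mice dosed ip with compound suspended in 0.5% methylcellulose. Animal placed on a 1 inch diameter knurled plastic rod rotating at 6 rpm. Neurotoxicity scored when the animal falls off three times within 1 min. Readout is number of animals toxic/number tested at the stated time after dosing. TD50 with 95% confidence interval from the quantitative study.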
(In general: The rotarod test checks motor coordination on a turning rod.)

Data set [3] deals with Mus musculus. Kind of data set: Anticonvulsant activity in CF1 albino mouse assessed as protection against maximal electroshock-induced seizure at 3 mg/kg, ip after 0.5 hrs. It counts as functional, organism-based. The essentials:
(§3)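 Male CF-1 mice dosed ip as suspension in 0.5% methylcellulose. Corneal electrodes deliver 60 Hz alternating current, 50 mA for […], after a drop of 0.5% tetracaine HCl in 0.9% NaCl per eye. Protection means abolition of hindlimb tonic extension; scored as protected/tested, or ED50 with 95% confidence interval.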
(In general: Protection in the maximal electroshock model is a classic sign of anticonvulsant action.)

The test system of data set [4] is Mus musculus. Kind of data set: Anticonvulsant activity in CF1 albino mouse assessed as protection against maximal electroshock-induced seizure at 10 mg/kg, ip after 0.5 hrs. It counts as functional, organism-based. The essentials:
as §3

Data set [5] has as its system Mus musculus. Kind of data set: Anticonvulsant activity in CF1 albino mouse assessed as protection against maximal electroshock-induced seizure at 100 mg/kg, ip after 4 hrs. It counts as functional, organism-based. The gist of the method: as §3
The test system of data set [6] is Mus musculus. Kind of data set: Anticonvulsant activity in CF1 albino mouse assessed as protection against subcutaneous pentetrazole-induced seizure at 30 mg/kg, ip after 0.5 hrs. It counts as functional, organism-based. The essentials:
as §1

Data set [7] deals with Mus musculus. The data set is described as follows: Anticonvulsant activity in CF1 albino mouse assessed as protection against subcutaneous pentetrazole-induced seizure at 30 mg/kg, ip after 4 hrs. It counts as functional, organism-based. The essentials:
as §1

In data set [8] the test system is Mus musculus. Kind of data set: Neurotoxicity in CF1 albino mouse at 3 mg/kg, ip after 0.5 hrs by rotarod test. It counts as toxicity, organism-based. As to conditions: in vivo. The essentials: as §2
Data set [9] concerns Mus musculus. The data set is described as follows: Neurotoxicity in CF1 albino mouse assessed as unable to grasp rotarod, death, diarrhea, loss of righting reflux and clonic seizure at 100 mg/kg, ip after 0.5 hrs by rotarod test. It counts as toxicity, organism-based. The following applies: in vivo. The gist of the method: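 Male albino CF-1 mice dosed ip with compound suspended in 0.5% methylcellulose, then placed on a 1-inch knurled plastic rod turning at 6 rpm. A fall three times within 1 min counted as neurotoxicity. Observations were made at 0.5 h and 4 h after dosing. Result given as animals showing toxicity per animals tested, with the kind of toxicity recorded.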

Data set [10] concerns Rattus norvegicus. Kind of data set: Neurotoxicity in Sprague-Dawley rat at 30 mg/kg, ip after 0.25 hrs by rotarod test. It counts as toxicity, organism-based. As to conditions: in vivo. The essentials: (§4)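 Male Sprague–Dawley rats given compound ip as a suspension in 0.5% methylcellulose, groups of four. Rotarod: 1 inch knurled rod at 6 rpm; three falls within 1 min counts as neurotoxic. Scored as number toxic/number tested at pretreatment times between 0.25 and 4 h, or at the stated time.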

The subject of data set [11] is Rattus norvegicus. Kind of data set: Neurotoxicity in Sprague-Dawley rat at 30 mg/kg, ip after 1 hr by rotarod test. It counts as toxicity, organism-based. As to conditions: in vivo. The gist of the method:
as §4

For data set [12], the system named is Rattus norvegicus. Kind of data set: Neurotoxicity in Sprague-Dawley rat at 30 mg/kg, ip after 2 hrs by rotarod test. It counts as toxicity, organism-based. As to conditions: in vivo. The essentials: as §4
Data set [13] concerns Mus musculus. Kind of data set: Anticonvulsant activity in CF1 albino mouse assessed as protection against 6 Hz-psychomotor-induced seizure at 60 mg/kg, ip after 4 hrs. It counts as functional, organism-based. The essentials: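 Male CF-1 mice, ip suspension in 0.5% methylcellulose. Corneal stimulation 0.2 ms monopolar rectangular pulses at 6 Hz, 32 mA for 3 s via constant-current device; mice without minimal clonic phase seizure counted protected. Groups of four; read at 0.25, 0.5, 1, 2, 4 h; result as protected/tested.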

In data set [14] the test system is Mus musculus. The data set is described as follows: Neurotoxicity in ip dosed CF1 albino mouse after 0.25 hrs by rotarod test. It counts as toxicity, organism-based. The following applies: in vivo. The essentials:
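Rotarod neurotoxicity in male albino CF-1 mice dosed ip with compound suspended in 0.5% methylcellulose. Animal placed on a 1 inch diameter knurled plastic rod rotating at 6 rpm. Neurotoxicity scored when the animal falls off three times within 1 min. Readout is number of animals toxic/number tested at the stated time after dosing.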

For orientation: ED50 means the dose that gives a 50% effect, or the effect in half of the subjects. With `CC1CCCN(CCCCCCCOc2ccc(Cl)cc2)C1.O=C(O)C(=O)O` (centres undefined), the ED50 in data set [1] is over 47 mg/kg; in [2] it was 5.35 mg/kg. The outcome in data set [3], in data set [4], in [6], in data set [7] and in data set [13] was inactive. In data set [5], the outcome was Active. Besides, the Activity entry is reported as “Non-toxic” in [8]; “Toxic” in [9]; “Non-toxic” in data set [10]; “Non-toxic” in data set [11]; “Non-toxic” in data set [12]. Also, the “TD50 (median neurotoxic dose)” value in data set [14] was 48.28 mg/kg.
